The source of these data is PMC6221991 (Structure (London, England : 1993), 2018).

One series has as its target T1, human PPARα (hPPARα) (Homo sapiens, UniProt Q07869).
T1 sequence (Q07869 239-466 limits assumed): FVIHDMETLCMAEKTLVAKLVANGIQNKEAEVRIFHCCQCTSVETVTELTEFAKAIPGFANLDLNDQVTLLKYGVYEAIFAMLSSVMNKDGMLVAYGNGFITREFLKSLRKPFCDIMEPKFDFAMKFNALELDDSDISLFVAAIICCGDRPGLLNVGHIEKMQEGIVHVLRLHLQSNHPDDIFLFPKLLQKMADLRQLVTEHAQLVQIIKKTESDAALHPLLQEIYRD
The series is described as follows: PPARα GAL-4 transactivation assay in HEK293T cells. The format is cell-based.

Series [1] is described as follows: Plasma exposure following oral administration in mice. In kind it is in vivo, C57BL/6 mice.
The subject of a further series is PPRE. Nature of the series: full length PPRE transactivation assay. The format is cell-based. As to conditions: for EC50 PPRE: full length PPRE assay.
The target in a further series is T2, PPARγ Gal-4 (Homo sapiens, UniProt P37231).
T2 sequence (P37231 238-503 limits assumed): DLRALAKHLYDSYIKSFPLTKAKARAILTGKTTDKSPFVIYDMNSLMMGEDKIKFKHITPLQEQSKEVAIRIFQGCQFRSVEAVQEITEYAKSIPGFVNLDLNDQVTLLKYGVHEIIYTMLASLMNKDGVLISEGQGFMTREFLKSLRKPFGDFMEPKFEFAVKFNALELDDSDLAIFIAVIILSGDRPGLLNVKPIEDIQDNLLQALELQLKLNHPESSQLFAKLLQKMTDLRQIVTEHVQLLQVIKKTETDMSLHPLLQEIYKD
The series is described as follows: Gal4-PPARγ-LBD cell-based transactivation assay in HEK293T cells.

The target in a further series is T3, His-PPARγ (Homo sapiens, UniProt P37231).
T3 sequence (P37231 1-505): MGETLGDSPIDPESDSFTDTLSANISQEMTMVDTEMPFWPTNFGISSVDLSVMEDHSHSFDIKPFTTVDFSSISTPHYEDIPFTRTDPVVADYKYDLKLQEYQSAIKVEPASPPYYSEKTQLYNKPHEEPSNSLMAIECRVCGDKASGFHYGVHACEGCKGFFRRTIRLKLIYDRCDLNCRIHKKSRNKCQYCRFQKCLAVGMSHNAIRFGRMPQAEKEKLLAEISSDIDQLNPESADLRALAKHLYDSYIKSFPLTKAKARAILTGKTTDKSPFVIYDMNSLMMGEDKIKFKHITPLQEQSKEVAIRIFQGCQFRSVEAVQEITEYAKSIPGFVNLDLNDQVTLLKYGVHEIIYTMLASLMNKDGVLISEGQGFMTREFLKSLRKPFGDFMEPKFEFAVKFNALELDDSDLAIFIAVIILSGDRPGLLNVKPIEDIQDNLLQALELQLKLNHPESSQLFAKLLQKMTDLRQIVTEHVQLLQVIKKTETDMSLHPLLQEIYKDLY
The series is described as follows: TR-FRET NR box peptide recruitment assay. In kind it is biochemical. Particulars: FITC-labeled peptides. (In TR-FRET formats the signal depends on donor and acceptor labels being close together.)

The subject of another series is 3T3-L1 cells. Nature of the series: Differentiation of 3T3-L1 cells. In kind it is cell-based, Mus musculus. As to conditions: for RNA-seq differential gene expression: 3T3-L1 cells, 6 days. The method in brief:
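Mouse 3T3-L1 embryo fibroblasts grown in DMEM with 10% heat-inactivated FBS, 2mM L-glutamine and 1% penicillin/streptomycin at 37 °C, 5% CO2. Test compound (1μM) added from the first day of differentiation; six days' incubation. Lipid droplets stained with Oil Red. Gene expression by qPCR: SYBR green, ΔΔ-Ct method normalised to Tbp. RNA-seq used stranded (dUTP) cDNA libraries. Mean ± SEM.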

The target in series [2] is T4, phosphorylation of PPARγ at S273 (pS273) (Homo sapiens, UniProt P37231).
T4 sequence (P37231 1-505): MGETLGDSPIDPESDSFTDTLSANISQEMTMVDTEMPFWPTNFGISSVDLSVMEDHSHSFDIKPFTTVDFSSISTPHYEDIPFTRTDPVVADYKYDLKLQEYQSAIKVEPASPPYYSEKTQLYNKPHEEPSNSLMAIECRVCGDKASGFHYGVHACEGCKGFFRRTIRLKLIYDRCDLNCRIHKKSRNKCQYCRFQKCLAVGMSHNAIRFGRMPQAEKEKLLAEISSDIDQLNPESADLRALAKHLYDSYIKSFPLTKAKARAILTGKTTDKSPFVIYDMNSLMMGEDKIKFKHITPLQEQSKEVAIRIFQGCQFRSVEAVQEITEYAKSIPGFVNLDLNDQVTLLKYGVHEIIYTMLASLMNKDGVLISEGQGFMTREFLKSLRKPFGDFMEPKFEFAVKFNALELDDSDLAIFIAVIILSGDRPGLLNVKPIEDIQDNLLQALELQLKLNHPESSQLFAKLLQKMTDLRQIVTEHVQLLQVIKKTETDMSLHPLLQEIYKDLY
Nature of the series: In vitro Cdk5 kinase assay, phosphorylation of PPARγ at S273. In kind it is biochemical. As to conditions: vs DMSO only controls. The method in brief:
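1 μg immuno-purified WT PPARγ substrate pre-incubated with test compound for 30 min. Active Cdk5/p35 kinase then added in 25 mM Tris-HCl pH 7.5, 5 mM β-glycerophosphate, 2 mM DTT, 0.1 mM Na3VO4, 10 mM MgCl2 and 20 μM ATP, for 15 min at 30 °C. After SDS–PAGE, phospho-Ser in the K/R-S-P-K/R motif was detected with an anti-CDK-substrate antibody.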

The next series deals with T5, hPPARδ (Homo sapiens, UniProt Q03181).
T5 sequence (Q03181 1-441): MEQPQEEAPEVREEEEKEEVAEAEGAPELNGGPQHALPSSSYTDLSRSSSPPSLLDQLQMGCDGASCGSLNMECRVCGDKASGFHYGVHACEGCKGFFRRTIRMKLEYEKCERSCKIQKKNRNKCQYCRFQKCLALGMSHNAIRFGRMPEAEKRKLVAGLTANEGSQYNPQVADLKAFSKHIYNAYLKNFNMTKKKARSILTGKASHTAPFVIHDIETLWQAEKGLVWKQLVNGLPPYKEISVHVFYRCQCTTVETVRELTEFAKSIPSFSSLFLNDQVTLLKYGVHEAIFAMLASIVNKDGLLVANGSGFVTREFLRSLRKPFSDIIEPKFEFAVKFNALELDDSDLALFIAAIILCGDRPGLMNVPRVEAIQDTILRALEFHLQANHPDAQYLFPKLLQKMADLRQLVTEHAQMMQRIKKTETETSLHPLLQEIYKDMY
The series is described as follows: hPPARδ-Gal4 transactivation assay. Particulars: Figure S1A. The format is cell-based.

Series [3] addresses T4, phosphorylation of PPARγ at S273 (pS273). As to conditions: ref Choi et al., 2010; cited from earlier work.
For the next series, the target named is T6, PPARγ LBD (human, UniProt P37231 231-505).
T6 sequence (looked up): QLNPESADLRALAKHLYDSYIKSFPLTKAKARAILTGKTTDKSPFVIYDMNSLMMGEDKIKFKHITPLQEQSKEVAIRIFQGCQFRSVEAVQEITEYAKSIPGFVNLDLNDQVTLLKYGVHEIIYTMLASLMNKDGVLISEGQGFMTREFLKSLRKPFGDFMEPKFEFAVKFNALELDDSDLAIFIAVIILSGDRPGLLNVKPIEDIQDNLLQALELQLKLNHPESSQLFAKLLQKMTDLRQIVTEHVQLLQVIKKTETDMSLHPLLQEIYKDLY
The series is described as follows: cross-linking.

As a reminder, the EC50 is the midpoint of the concentration-response curve. On to `Cc1c(C)n(Cc2ccc(-c3ccccc3C(=O)O)cc2)c2ccc(C(=O)N[C@@H](C)c3ccc([N+](=O)[O-])cc3)cc12` [SR1664, reference compound], for which the EC50 at human PPARα (hPPARα) (read-out: EC50 PPARα GAL-4) was 8.6 µM. Moreover, in [1] (C57BL/6 mice, oral, 40mg.kg−1, two hours after dosing), the plasma concentration entry is recorded as “less than 1 μM”. Moreover, the “EC50 PPRE” value in the series on PPRE is “No activity”.
One may read the inhibition as the drop in the measured response relative to a control, in per cent. As for `Cc1c(C)n(Cc2ccc(C(C)(C)C(=O)O)cc2)c2ccc(C(=O)N[C@@H](C)c3cccc(C4CC4)c3)cc12` [SR11023, (S)-2-(4-((5-((1-(3-cyclopropylphenyl)ethyl)carbamoyl)-2,3-dimethyl-1H-indol-1-yl)methyl)phenyl)-2-methylpropanoic acid], the “EC50 PPARα GAL-4” value at human PPARα (hPPARα) is reported as “No activity”. In addition, the “transcriptional agonism, hPPARα-Gal4 transactivation” value on human PPARα (hPPARα) (Figure S1A) is reported as “no transcriptional agonism”. This molecule gave a concentration at 2 h in [1] (C57BL/6, mouse, plasma, po, 40 mg.kg−1) of 70 µM. Moreover, the “EC50 PPRE” value in the series with PPRE was “No activity”. Besides, the EC50 on PPARγ Gal-4 (EC50 PPARγ Gal-4, HEK293T) is 2.76 µM. Also, at PPARγ Gal-4 (HEK293T), the “Max.Stim. PPARγ Gal-4” value is given as 10%. Moreover, on PPARγ Gal-4 (data not shown), the “shift of the dose response curve for rosiglitazone in the GAL4-PPARG assay” value is recorded as “significantly right-shift the dose response curve for rosiglitazone”. Also, at His-PPARγ, the “PPARγ interaction with coactivator NR box peptides p300 and SRC1–2” value is “no enhanced interaction”; the “PPARγ interaction with corepressor peptides NCOR1–3 and SMRT-2” value is “increased”. In the series on 3T3-L1 cells, the “RNA-seq differential gene expression” value was “very modest regulation of only a small subset of PPARγ controlled genes”. The “adipogenic activity (lipid formation, aP2 and cd36 expression)” value with 3T3-L1 cells (differentiated 3T3-L1 cells, 1μM, six days) is on record as “minimal adipogenic activity”. Moreover, the “% inhibition p273-PPARγ” value in [2] (20μM, 20 µM) turned out to be 77%. Moreover, the inhibition at 2 µM in [2] (read-out: % inhibition p273-PPARγ, 2μM) worked out at 25%. On hPPARδ, the “transcriptional agonism, hPPARδ-Gal4 transactivation” value is listed as “no transcriptional agonism”.
In the case of `CN(CCOc1ccc(CC2SC(=O)NC2=O)cc1)c1ccccn1` (centres unmarked) [Rosiglitazone, reference compound], the EC50 in the series on PPRE (read-out: EC50 PPRE) stood at 0.01 µM. Further, the “RNA-seq differential gene expression” value with 3T3-L1 cells is “robust activation of a large gene set containing many known PPARγ target genes”.
For the molecule MRL24, the “inhibition of p273-PPARγ compared with Rosi” value in series [3] is “More potent than Rosi to inhibit p273 ([Choi et al., 2010])”. On His-PPARγ, the “PPARγ interaction with coactivator NR box peptides p300 and SRC1–2” value is on record as “enhanced the association”; the “PPARγ interaction with corepressor peptides NCOR1–3 and SMRT-2” value is listed as “facilitated dissociation”.
In the case of LTERHKILHRLLQEGSPSD [SRC1–2 NR box peptide], the binding result with PPARγ LBD is listed as “binds”.
